Screening data deposited in PubChem BioAssay by Sanford-Burnham Center for Chemical Genomics.
SENP8 block-1: human SENP8 protease inhibitors, primary screen, biochemical, fluorescence, Nedd8 protein substrate, uHTS; recombinant SENP8; AID 602440, 2012; 0.64% of 360,000 active; Sentrin-specific protease 8 (Homo sapiens), Q96LD8; inhibition, % at 20 µM; in the data active means inhibition mostly above about 40%, no sharp cut-off; inactive means mostly below about 27%
SENP1 inh: human SENP1 catalytic domain inhibitors, primary screen, biochemical, FRET, uHTS; 0.21% of 360,000 active; recombinant SENP1 catalytic domain, CyPet-SUMO1-YPet FRET cleavage; inhibition, % at 10 µM;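 active means inhibition at least 30% at 10 µM, raw YFP signal under a set limit, fluorescence ratio 0.5 to 1.5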;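 further: 0% = enzyme with DMSO and 100% = no enzyme wells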
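Assay system: hSENP1 catalytic domain, recombinant. Amount: SENP1 enzyme, 20 pM final. Schedule: 50 min reaction, RT, dark. Technique: FRET, CFP and YFP emission. Control set: no-enzyme wells low, DMSO-plus-enzyme wells high control.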
SENP7 inh: SENP7 protease inhibitors, primary screen, biochemical, luminescence, uHTS. Sentrin-specific protease 7 (Homo sapiens), Q9BQF6. recombinant SENP7, Z-RLRGG-aminoluciferin luminescence, 40 min. inhibition, % at 5 µM. 1.5% of 330,000 active. AID 434973, 2010;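 active means inhibition above about 50% at the single test dose, limit read from the data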;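 further: plate controls were DMSO with enzyme for no effect and no enzyme buffer wells for full effect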
Target sequence (Q9BQF6 706-1050 limits assumed): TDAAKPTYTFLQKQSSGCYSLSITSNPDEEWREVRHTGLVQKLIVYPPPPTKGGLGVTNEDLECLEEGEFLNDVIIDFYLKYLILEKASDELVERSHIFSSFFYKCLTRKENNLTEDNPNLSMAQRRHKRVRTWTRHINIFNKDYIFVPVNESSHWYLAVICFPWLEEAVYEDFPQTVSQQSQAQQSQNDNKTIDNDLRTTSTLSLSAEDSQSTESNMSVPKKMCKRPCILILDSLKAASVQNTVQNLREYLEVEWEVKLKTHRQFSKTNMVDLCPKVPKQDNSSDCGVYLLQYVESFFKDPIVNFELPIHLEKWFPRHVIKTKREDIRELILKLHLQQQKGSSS
SENP6 block: SENP6 protease inhibitors, primary screen, biochemical, luminescence, uHTS; Sentrin-specific protease 6 (Homo sapiens), Q9GZR1; Recombinant SENP6 catalytic domain, aminoluciferin luminescence; inhibition, % at 10 µM; 1.8% of 330,000 active;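 active means inhibition above about 50% at the single tested dose, limit read from the data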;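 further: plate controls were DMSO wells with enzyme for no effect and DMSO wells lacking enzyme for full effect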
NRP1-CendR mod: modulators of CendR peptide binding to NRP-1, primary screen, biochemical, fluorescence polarization, uHTS; FAM-RPARPAR peptide binding to NRP-1; inhibition, % at 25 µM; 0.85% of 360,000 active; AID 602438, 2012;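 active means inhibition or corrected inhibition above about 18%, plus a signal ratio from 0.5 to 1.5, limit read from the data, passing the limit was not always enough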
SENP8 block-2: SENP8 protease inhibitors, primary screen, biochemical, luminescence; Sentrin-specific protease 8 (Homo sapiens), Q96LD8; purified SENP8, Z-RLRGG-aminoluciferin cleavage; inhibition, % at 10 µM; 1.2% of 330,000 active; AID 2540, 2010; in the data active means inhibition above about 50%
SENP8 conf: SENP8 protease inhibitors, retest, confirmation, biochemical, luminescence, single concentration; shares compounds with SENP7 inh; 40% of 6,200 active; Recombinant SENP8, Z-RLRGG-aminoluciferin luminescence, 60 min; AID 488912, 2010; inhibition, % at 12.5 µM;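 active means mean inhibition across replicates above about 50%, limit read from the data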
SENP6 confirm: SENP6 protease inhibitors, confirmation, biochemical, luminescence, single concentration | recombinant SENP6, Z-RLRGG-aminoluciferin luminescence | 58% of 6,200 active | shares compounds with SENP7 inh | inhibition, % at 12.5 µM
SENP7 confirm: SENP7 protease inhibitors, retest, confirmation, biochemical, luminescence, single concentration; shares compounds with SENP7 inh; recombinant SENP7, Z-RLRGG-aminoluciferin luminescence, 40 min; inhibition, % at 12.5 µM; 69% of 6,200 active; AID 488917, 2010
Casp3 SENP sel: caspase-3 protease inhibitors, confirmation, selectivity assay for SENP inhibitor project, biochemical, single concentration | 60% of 6,200 active | inhibition, % at 12.5 µM | shares compounds with SENP7 inh | purified caspase-3, Z-DEVD-aminoluciferin luminescence, 60 min;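 active means mean inhibition above about 50%, limit read from the data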;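 further: plate controls were enzyme with DMSO for no effect and wells without caspase-3 for full effect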
Target sequence (P42574 28-227 limits assumed): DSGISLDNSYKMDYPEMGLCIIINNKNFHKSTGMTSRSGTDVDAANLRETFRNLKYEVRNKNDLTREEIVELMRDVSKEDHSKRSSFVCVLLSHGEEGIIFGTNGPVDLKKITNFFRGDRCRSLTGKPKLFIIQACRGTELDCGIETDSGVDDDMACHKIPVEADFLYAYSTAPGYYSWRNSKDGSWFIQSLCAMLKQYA
SENP luc ctr: interferes with luciferase luminescence in SENP counter-screen | shares compounds with SENP7 inh | Pre-incubated SENP8/Z-RLRGG-aminoluciferin, luciferase luminescence interference | inhibition, % at 12.5 µM | 39% of 6,200 active | AID 488919;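 active means mean inhibition above about 50% when retested at one dose, limit read from the data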;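 further: plate controls were DMSO wells with completed reaction for no effect and substrate without enzyme for full effect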
An asterisk follows results filed as active. Most compounds without a hit are left out; they make up all but 3.3% or so of the library.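 How the source made its calls, unless noted: active means mean inhibition above about 50% in the one-dose retest (limit read from the data); inactive means the rest.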

For Cc1cc(NC(=O)c2ccoc2C)ccc1Br the results were SENP8 block-1 4, SENP1 inh -2, SENP7 inh 97*, SENP6 block 100*, NRP1-CendR mod 5, SENP8 block-2 97*, SENP8 conf 98*, SENP6 confirm 99*, SENP7 confirm 102*, Casp3 SENP sel 95* and SENP luc ctr 96*.
Screening CCOc1ccc(NC(=O)c2nn(C)cc2Br)cc1 returned SENP8 block-1 2, SENP1 inh 1, SENP7 inh 21, SENP6 block 24, NRP1-CendR mod 3 and SENP8 block-2 -5.
`COc1cccc(-c2nnc(NC(=O)c3cccc(F)c3)o2)c1` gave SENP8 block-1 15, SENP1 inh 3, SENP7 inh 33, SENP6 block 60*, NRP1-CendR mod 1, SENP8 block-2 56*, SENP8 conf 4, SENP6 confirm 4, SENP7 confirm 4, Casp3 SENP sel 15 and SENP luc ctr 2.
Screening CC(=O)N=c1sc2ccccc2n1C returned SENP8 block-1 14, SENP1 inh -1, SENP7 inh -6, SENP6 block 4, NRP1-CendR mod -12 and SENP8 block-2 -6.
For Brc1ccc(/C=N/Nc2ccc3ccccc3n2)cc1 the results were SENP8 block-1 -104, SENP1 inh 1, SENP7 inh 59*, SENP6 block 78*, NRP1-CendR mod -5, SENP8 block-2 62*, SENP8 conf -5, SENP6 confirm -7, SENP7 confirm 18, Casp3 SENP sel 26 and SENP luc ctr 1.
Screening Cc1ccc(-c2csc(NC(=O)c3cccc(C)c3)c2C(=O)O)cc1 returned SENP8 block-1 -98, SENP1 inh -2, SENP7 inh 69*, SENP6 block 97*, NRP1-CendR mod -19, SENP8 block-2 92*, SENP8 conf -7, SENP6 confirm 96*, SENP7 confirm 100*, Casp3 SENP sel 91* and SENP luc ctr 84*.
Screening NC(=O)c1cc(S(=O)(=O)N2CCCC2)ccc1OCCOc1ccccc1 returned SENP8 block-1 11, SENP1 inh 1, SENP7 inh -8, SENP6 block -11, NRP1-CendR mod 2 and SENP8 block-2 -21.
CC(=O)c1sc(NC(=O)c2ccco2)nc1-c1ccccc1 was read as SENP8 block-1 3, SENP1 inh -9, SENP7 inh -11, SENP6 block 5, NRP1-CendR mod 10 and SENP8 block-2 -15.
For O=C(O)c1ccc(NC(=S)Nc2ccc(S(=O)(=O)Nc3ccccn3)cc2)cc1 the results were SENP8 block-1 -8, SENP1 inh 0 and NRP1-CendR mod 1.
COc1ccccc1NC(=O)c1sc2nc(N3CCOCC3)c3c(c2c1N)CCCC3 was read as SENP8 block-1 -475, SENP1 inh -76, SENP7 inh -1, SENP6 block -4, NRP1-CendR mod 14 and SENP8 block-2 -8.
COc1cccc(/C=C/C(=O)Nc2cccc(C(C)=O)c2)c1OC was read as SENP8 block-1 -62, SENP1 inh 2, SENP7 inh 29, SENP6 block 33, NRP1-CendR mod -23 and SENP8 block-2 12.
Cc1c(NC(=O)c2cc(CC(C)C)on2)c(=O)n(-c2ccccc2)n1C was read as SENP8 block-1 23, SENP1 inh 0, SENP7 inh 55*, SENP6 block 8, NRP1-CendR mod 8, SENP8 block-2 11, SENP8 conf -13, SENP6 confirm -5, SENP7 confirm -10, Casp3 SENP sel 3 and SENP luc ctr -3.
`O=C(O)c1ccc(-c2noc(-c3ccc(F)cc3)n2)cc1` gave SENP8 block-1 14, SENP1 inh 4, SENP7 inh 95*, SENP6 block 98*, NRP1-CendR mod 16, SENP8 block-2 94*, SENP8 conf 98*, SENP6 confirm 98*, SENP7 confirm 102*, Casp3 SENP sel 98* and SENP luc ctr 96*.
`Cc1cccc(C)c1NC(=O)C1c2ccccc2OCC(=O)N1CCc1ccccc1` (stereo unspecified) gave SENP8 block-1 16, SENP1 inh 2 and NRP1-CendR mod -12.
For COc1ccc(-c2cn(Cc3ccc(C(=O)c4ccccc4)cc3)nn2)cc1 the results were SENP7 inh 64*, SENP6 block 79*, SENP8 block-2 77*, SENP8 conf 14, SENP6 confirm 63*, SENP7 confirm 17, Casp3 SENP sel 64* and SENP luc ctr -4.
`O=C(Nc1ccc2c(c1)OCCO2)c1ccc2ccccc2n1` gave SENP8 block-1 -4, SENP1 inh -1, SENP7 inh 65*, SENP6 block 18, NRP1-CendR mod -12, SENP8 block-2 54*, SENP8 conf -4, SENP6 confirm 66*, SENP7 confirm 90*, Casp3 SENP sel 56* and SENP luc ctr 33.
`COCCN1C[C@@H](CO)O[C@@H](n2cnc3c(NC4CCC4)ncnc32)C1` gave SENP8 block-1 9, SENP1 inh 0 and NRP1-CendR mod 2.
Screening O=NN(CCF)C(=O)NC1CCS(=O)(=O)CC1 returned SENP8 block-1 10, SENP1 inh -1 and NRP1-CendR mod 5.
